ChEMBL document CHEMBL5385911, “Exploring the Dispersion and Electrostatic Components in Arene-Arene Interactions between Ligands and G4 DNA to Develop G4-Ligands” (J Med Chem, 2024)
≈ marks a conversion by molar mass, not a printed value. Calls of active or inactive are those of the source. The calls are words filed in the database; no cut-off is given here.

Key:
[1] = Solubility of the compound at pH 7.4; type: physicochemical; conditions: buffer
[2] = system: Quadruplex DNA; experiment: Stabilization of fluorescently labelled c-Myc G4-quadruplex Pu22 DNA (unknown origin) assessed as increase in thermal stability of DNA structure at 40 equiv. by FRET melting assay; type: nucleic-acid assay
In short: (§1)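 Pu22 (FAM/TAMRA, 0.2 μM), folded in 10 mM lithium cacodylate pH 7.4, 2 mM KCl, 98 mM LiCl. Ligand at 5, 10, 25 or 40 equivalents. Heated 10–95 °C; donor emission at 516 nm (excitation 492 nm) normalized. Tm taken at 0.5 normalized emission; ΔTm is Tm with ligand minus Tm without ligand. Duplicate wells.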

[3] = system: Quadruplex DNA; experiment: Stabilization of G4-quadruplex PEPu24T DNA (unknown origin) assessed as inhibition of Taq DNA polymerase activity by measuring full length DNA product at 0.24 uM pretreated for 10 mins followed by incubation with dNTPs for 15 mins by PAGE analysis; type: nucleic-acid assay; parameters: scale not given: the % may be the effect or the level left; conditions: time 25.0 min
In short: (§2)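 Template made by annealing TET-labelled 25 nt primer (1 μM final) to PEPu24T (1.25 μM final) in 100 mM KCl. Reaction: 40 nM template, Taq buffer pH 8.8 with 50 mM KCl, 25 mM MgCl2, 0.05 U Taq. Compound preincubated on ice 10 min; dNTPs (100 μM) added, 37 °C 15 min. Denaturing 12% urea/formamide PAGE; full-length product expressed as % of no-compound sample; SD of ≥2 independent experiments.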

[4] = Stabilization of double stranded PEPu24T mut DNA (unknown origin) assessed as inhibition of Taq DNA polymerase activity by measuring reduction in full length DNA product at 6 uM pretreated for 10 mins followed by incubation with dNTPs for 15 mins by PAGE analysis; conditions: time 25.0 min
In short: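 Non-G4 control template: TET-labelled 25 nt primer (1 μM final) annealed to mutated PEPu24T mut (1.25 μM final) in 100 mM KCl. 40 nM template, Taq buffer pH 8.8, 25 mM MgCl2, 0.05 U Taq. Compound on ice 10 min, then 100 μM dNTPs at 37 °C 15 min. Denaturing PAGE; full-length product as % of no-compound sample.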

[5] = system: Quadruplex DNA; experiment: Stabilization of 5'-FAM and 3'-TAMRA labelled c-Myc G4-quadruplex Pu24T DNA (unknown origin) assessed as increase in thermal stability of DNA structure at 5 to 40 equiv. by FRET melting assay; conditions: dose 5-40 equiv
[6] = system: Quadruplex DNA; experiment: Binding affinity to c-Myc G4-quadruplex Pu22 DNA (unknown origin) assessed as change in entropy by isothermal titration calorimetry; type: nucleic-acid assay
In short: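 Reverse titration: cell holds 20 μM ligand, syringe 120 μM prefolded G4 DNA, 20 injections in 10 mM potassium phosphate, 100 mM KCl, pH 7.4, at 19 °C. First injection 0.5 μL, then 2 μL, 120 s spacing, 1000 rpm, high-feedback mode. Data fitted to one-site binding model.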

[7] = system: Quadruplex DNA; experiment: Stabilization of G4-quadruplex PEPu24T DNA (unknown origin) assessed as inhibition of Taq DNA polymerase activity by measuring reduction in full length DNA product at 1.2 uM pretreated for 10 mins followed by incubation with dNTPs for 15 mins by PAGE analysis; type: nucleic-acid assay; conditions: time 25.0 min; in short: as §2
[8] = system: Quadruplex DNA; experiment: Binding affinity to c-Myc G4-quadruplex Pu22 DNA (unknown origin) at 0.7 equivalent by NMR titration analysis; type: nucleic-acid assay; conditions: dose 0.7 equiv
In short: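 Pu22 folded at 100 μM in 10 mM potassium phosphate pH 7.4, 35 mM KCl (95 °C 10 min, cooled overnight). 10% D2O added, giving 90 μM DNA. Compound added stepwise in increasing equivalents. 1D 1H spectra with excitation sculpting, 256 scans, 298 K, 850 MHz.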

[9] = system: Quadruplex DNA; experiment: Stabilization of fluorescently labelled G4-quadruplex c-KIT2 DNA (unknown origin) assessed as increase in thermal stability of DNA structure at 5 uM by FRET melting assay; type: nucleic-acid assay
In short: (§3)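 0.2 μM FAM/TAMRA dual-labelled oligonucleotide, prefolded in 10 mM lithium cacodylate pH 7.4, 10 mM KCl, 90 mM LiCl (95 °C 10 min, then ≥1 h cold). Ligand added and sample heated from 10 to 95 °C; donor emission at 516 nm (excitation 492 nm) normalized. Tm taken at 0.5 normalized emission; ΔTm is Tm with ligand minus Tm without ligand. Duplicate wells.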

[10] = system: Quadruplex DNA; experiment: Stabilization of fluorescently labelled G4-quadruplex 25Ceb DNA (unknown origin) assessed as increase in thermal stability of DNA structure at 5 uM by FRET melting assay; type: nucleic-acid assay; in short: as §3
[11] = system: Quadruplex DNA; experiment: Stabilization of fluorescently labelled G4-quadruplex Bcl2 DNA (unknown origin) assessed as increase in thermal stability of DNA structure at 5 uM by FRET melting assay; type: nucleic-acid assay; in short: as §3
[12] = system: Quadruplex DNA; experiment: Stabilization of fluorescently labelled G4-quadruplex 21G DNA (unknown origin) assessed as increase in thermal stability of DNA structure at 5 uM by FRET melting assay; type: nucleic-acid assay; in short: as §3
[13] = system: Quadruplex DNA; experiment: Stabilization of fluorescently labelled G4-quadruplex Bom17 DNA (unknown origin) assessed as increase in thermal stability of DNA structure at 5 uM by FRET melting assay; type: nucleic-acid assay; in short: as §3
[14] = system: Quadruplex DNA; experiment: Stabilization of fluorescently labelled G4-quadruplex Tba DNA (unknown origin) assessed as increase in thermal stability of DNA structure at 5 uM by FRET melting assay; type: nucleic-acid assay; in short: as §3
[15] = system: Quadruplex DNA; experiment: Stabilization of fluorescently labelled c-Myc G4-quadruplex Pu22 DNA (unknown origin) assessed as increase in thermal stability of DNA structure at 5 uM in presence of double stranded competitor DNA ds26 by FRET melting assay; type: nucleic-acid assay
In short: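 Competition melting: 0.2 μM labelled Pu22 in 10 mM lithium cacodylate pH 7.4, 2 mM KCl, 98 mM LiCl, with ligand plus 0–100 equivalents of ds26 duplex competitor. Heated 10–95 °C; FAM emission normalized. Tm taken at 0.5 normalized emission; ΔTm is Tm with ligand minus Tm without ligand. SD of at least six independent experiments.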

[16] = system: dsDNA; experiment: Binding affinity to 5'-Cy5-labelled double stranded DNA ds26 (unknown origin) by microscale thermophoresis analysis; type: nucleic-acid assay
In short: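 Cy5-labelled DNA held at 25 nM, folded in 10 mM phosphate, 100 mM KCl, pH 7.4 (95 °C 5 min, cooled to room temperature). Ligand in 16 1:3 dilutions in 10 mM phosphate pH 7.4, 100 mM KCl, 0.05% Tween20. Capillary fluorescence read at 20% LED power; change in fluorescence versus ligand concentration fitted by nonlinear equation for binding constant.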

[17] = system: THP-1; experiment: Cytotoxicity against human THP-1 cells assessed as reduction in cell viability at <50 uM; type: toxicity, cell-based; conditions: thp-1, 50 µM
[18] = system: Quadruplex DNA; experiment: Stabilization of G4-quadruplex DNA in human HeLa cells assessed as increase in BG4-positive cell nuclei at 20 uM incubated for 24 hrs by immunofluorescence microscopy; type: functional, cell-based
In short: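 HeLa cells (60,000 on coverslips) treated 24 h. Cells fixed in 2% paraformaldehyde, permeabilized in 0.1% Triton X-100, blocked in 2% milk. Stained with BG4–FLAG (1/3000), rabbit anti-FLAG, then Alexa594 anti-rabbit, each 1 h at 37 °C; nuclei stained with DAPI. BG4 foci per nucleus counted, 90–166 cells per condition. Welch-corrected t tests on ln-transformed data; mean ± 2SD shown.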

[19] = system: Quadruplex DNA; experiment: Stabilization of fluorescently labelled c-Myc G4-quadruplex Pu22 DNA (unknown origin) assessed as increase in thermal stability of DNA structure at 5 to 40 equiv. by FRET melting assay; type: nucleic-acid assay; conditions: dose 5-40 equiv; in short: as §1
[20] = system: Quadruplex DNA; experiment: Stabilization of G4-quadruplex PEPu24T DNA (unknown origin) assessed as inhibition of Taq DNA polymerase activity by measuring reduction in full length DNA product at 0.048 to 6 uM pretreated for 10 mins followed by incubation with dNTPs for 15 mins by PAGE analysis; type: nucleic-acid assay; conditions: dose 0.048-6 µM, time 25.0 min; in short: as §2

SMILES	solubility [1] [µM]	Activity [2]	Activity [4]	Activity [5]	also measured
Cc1cc(C)c2nc(Nc3nc(C)cc(C)n3)nc(C)c2c1	134 (≈ 39.3 µg/mL)	–	inactive	–	-TdeltaS [6]: 3.2 kcal/mol; inhibition [7]: 50%; Activity [8]: Active; Activity [9]: Active; Activity [10]: Active; Activity [11]: Active; Activity [12]: Active; Activity [13]: Active; Activity [14]: inactive; Activity [15]: Active; Activity [16]: inactive; Activity [17]: Non-Toxic; Activity [18]: Active
Cc1cc(C)nc(Nc2nc(C)c3cc(Cl)ccc3n2)n1	–	–	inactive	–	–
Cc1cc(NCCCN(C)C)nc(Nc2nc3cc(C)c(C)cc3nc2C)n1	–	–	inactive	Active	Activity [19]: Active; Activity [20]: Active
Cc1ccc2nc(Nc3nc(C)cc(C)n3)nc(C)c2c1	134 (≈ 37.4 µg/mL)	–	inactive	–	–

Continued, in another order:

solubility [1] [µM]	Activity [2]	Activity [4]	Activity [5]	SMILES	also measured
858 (≈ 314 µg/mL)	Active	inactive	Active	Cc1ccc2nc(Nc3nc(C)cc(NCCCN(C)C)n3)nc(C)c2c1	Activity [3]: 30%
858 (≈ 327 µg/mL)	Active	inactive	Active	COc1ccc2nc(Nc3nc(C)cc(NCCCN(C)C)n3)nc(C)c2c1	–
–	Active	inactive	Active	Cc1cc(NCCCN(C)C)nc(Nc2nc(C)c3ccccc3n2)n1	–
134 (≈ 39.6 µg/mL)	–	inactive	–	COc1ccc2nc(Nc3nc(C)cc(C)n3)nc(C)c2c1	–
